# Test results published in ChEMBL document CHEMBL1154414, “In vitro and in vivo activities of T-705 against arenavirus and bunyavirus infections” (Antimicrob Agents Chemother, 2007).
# pEC50: −log10 of the molar value.
# Assays:
# Pichinde virus [1] = assay: Antiviral activity against Pichinde virus An 4763 infected Syrian golden hamster assessed as animals with detectable virus level in serum at 50 mg/kg, po twice daily for 7 days administered 24 hrs post viral-challenge measured on day 7 of viral infection; type: functional
# In short: (§1)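 Hamsters (groups of 15, placebo 25-30) were dosed orally by gavage twice daily (drug suspended in 0.4% CMC) after bilateral intraperitoneal challenge with 65 PFU. Five per group were killed on day 7. Liver homogenate or serum was serially diluted onto triplicate B-SC-1 wells, CPE was read at 6-8 days, and the 50% endpoint was taken. Range was 2.8-9.5 log10 CCID50/0.1 g or 0.1 ml, with undetectable assigned <2.8.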
# Pichinde virus [2] = assay: Antiviral activity against Pichinde virus An 4763 infected Syrian golden hamster assessed as mean day of death at 40 mg/kg, po twice daily for 7 days administered 4 hrs before viral-challenge; type: functional
# In short: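 Groups of 15 hamsters (placebo 25-30) were challenged intraperitoneally (bilateral, 65 PFU) and dosed twice daily by oral gavage in 0.4% CMC for 5 to 7 days.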
# Punta Toro virus [3] = assay: Antiviral activity against 50 PFU Punta Toro virus Adames infected C57BL/6 mouse assessed as mean viral titer per 0.1 g of liver at 30 mg/kg, po twice daily administered 24 hrs post viral challenge measured on day 3 of viral infection; type: functional
# In short: (§2)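 Mice were infected subcutaneously with PTV and dosed by oral gavage twice daily with drug in 0.4% CMC. Five per group (10 placebo) were sacrificed on day 3 or 4. Serially diluted liver homogenate or serum went into triplicate LLC-MK2 wells, and CPE 50% endpoints were read at 6–8 days. The range was 2.8–9.5 log10 CCID50/0.1 g or 0.1 ml, with undetectable samples set to 2.8 and saturated samples to 9.5.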
# Pichinde virus [4] = assay: Antiviral activity against Pichinde virus An 4763 in Vero cells assessed as inhibition of virus-induced visual cytopathic effect after 7 to 8 days; type: functional, organism-based
# In short: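 Subconfluent (50-70%) Vero cells were infected with virus in 2% FBS medium at the CCID50 giving maximal CPE. Half-log drug dilutions were added at infection. EC50 was obtained by regression analysis.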
# Punta Toro virus [5] = assay: Antiviral activity against 5000 PFU Punta Toro virus Adames infected C57BL/6 mouse assessed as mean serum ALT levels at 30 mg/kg, po twice daily administered 24 hrs post viral challenge measured on day 3 of viral infection; type: functional
# In short: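 C57BL/6 mice received subcutaneous PTV, then oral gavage twice daily for 5–7 days. T-705 was given in 0.4% CMC and ribavirin in saline. Five mice per group (10 placebo) were killed on day 3 or 4, and serum was collected. ALT activity was measured by kinetic assay. Three sham-infected mice set baselines.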
# Punta Toro virus [6] = assay: Antiviral activity against Punta Toro virus Adames infected Syrian golden hamster assessed as mean day of death at 30 mg/kg, po twice daily for 6 days administered 4 hrs before viral challenge; type: functional
# In short: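 Hamsters (groups of 15, placebo 25-30) were challenged subcutaneously with 50 PFU and dosed twice daily by oral gavage in 0.4% CMC vehicle.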
# Punta Toro virus [7] = assay: Antiviral activity against 5000 PFU Punta Toro virus Adames infected C57BL/6 mouse assessed as animals with detectable virus level in liver at 10 mg/kg, po twice daily administered 24 hrs post viral challenge measured on day 3 of viral infection; type: functional
# In short: (§3)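 Mice were infected subcutaneously with PTV and dosed by oral gavage twice daily; 5 per group (10 placebo) were killed on day 3 or 4. Liver homogenate or serum was serially diluted onto triplicate LLC-MK2 monolayers, and CPE was read 6–8 days later. 50% endpoints gave log10 CCID50 per 0.1 g liver or 0.1 ml serum. Detection range was 2.8–9.5; undetectable samples were assigned <2.8.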
# Punta Toro virus [8] = assay: Antiviral activity against 50 PFU Punta Toro virus Adames infected C57BL/6 mouse assessed as animals with detectable virus level in serum at 10 mg/kg, po twice daily administered 24 hrs post viral challenge measured on day 3 of viral infection; type: functional
# In short: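 T-705 was suspended in 0.4% carboxymethylcellulose and given by oral gavage twice daily. Mice were infected subcutaneously with PTV. Five mice per group (10 placebo) were sacrificed on day 3 or 4. Liver homogenate or serum was serially diluted onto triplicate LLC-MK2 monolayers, and CPE was read at 6–8 days. The detection limit was 2.8 log10 CCID50 per 0.1 g liver or 0.1 ml serum.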
# Punta Toro virus [9] = assay: Antiviral activity against 50 PFU Punta Toro virus Adames infected C57BL/6 mouse assessed as mean viral titer per 0.1 mL of serum at 30 mg/kg, po twice daily administered 24 hrs post viral challenge measured on day 3 of viral infection; type: functional; in short: as §2
# Pichinde virus [10] = assay: Antiviral activity against Pichinde virus An 4763 infected Syrian golden hamster assessed as mean viral titer per 0.1 g of liver at 20 mg/kg, po twice daily for 7 days administered 72 hrs post viral-challenge measured on day 7 of viral infection; type: functional; in short: as §1
# Punta Toro virus [11] = assay: Antiviral activity against 50 PFU Punta Toro virus Adames infected C57BL/6 mouse assessed as mean serum ALT levels at 10 mg/kg, po twice daily administered 24 hrs post viral challenge measured on day 3 of viral infection; type: functional
# In short: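 Subcutaneous PTV infection was followed by oral gavage twice daily with drug suspended in 0.4% CMC. Serum was collected from 5 sacrificed mice per group (10 placebo) on day 3 or 4. ALT activity was measured by kinetic assay, and sham-infected mice set the baselines.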
# Pichinde virus [12] = assay: Antiviral activity against Pichinde virus An 4763 infected Syrian golden hamster assessed as mean viral titer per 0.1 g of liver at 50 mg/kg, po twice daily for 7 days administered 24 hrs post viral-challenge measured on day 7 of viral infection; type: functional; in short: as §1
# Punta Toro virus [13] = assay: Antiviral activity against 5000 PFU Punta Toro virus Adames infected C57BL/6 mouse assessed as mean viral titer per 0.1 mL of serum at 10 mg/kg, po twice daily administered 24 hrs post viral challenge measured on day 3 of viral infection; type: functional; in short: as §3
# Pichinde virus [14] = assay: Antiviral activity against Pichinde virus An 4763 infected Syrian golden hamster assessed as animals with detectable virus level in liver at 50 mg/kg, po twice daily for 7 days administered 72 hrs post viral-challenge measured on day 7 of viral infection; type: functional; in short: as §1
# Junin virus = assay: Antiviral activity against Junin virus Candid-1 in Vero cells assessed as inhibition of virus-induced visual cytopathic effect after 7 to 8 days; type: functional, organism-based; settings: Mammarenavirus juninense, Candid-1, Vero
# Pichinde virus [15] = assay: Antiviral activity against Pichinde virus An 4763 infected Syrian golden hamster assessed as mean viral titer per 0.1 mL of serum at 20 mg/kg, po twice daily for 7 days administered 72 hrs post viral-challenge measured on day 7 of viral infection; type: functional; in short: as §1
# Punta Toro virus [16] = assay: Antiviral activity against Punta Toro virus Adames infected Syrian golden hamster assessed as animals with detectable virus level in liver at 30 mg/kg, […] measured on day 4 of viral infection; type: functional; settings: route oral
# Pichinde virus [17] = assay: Antiviral activity against Pichinde virus An 4763 infected Syrian golden hamster assessed as mean viral titer per 0.1 g of liver at 20 mg/kg, po twice daily for 7 days administered 24 hrs post viral-challenge measured on day 7 of viral infection; type: functional; in short: as §1
# [18] = system: Sandfly fever Naples virus; assay: Antiviral activity against Sandfly fever Naples virus assessed as inhibition of virus-induced visual cytopathic effect after 3 to 5 days; type: functional, organism-based
# In short: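 Virus in medium with 2% FBS was used at the CCID50 that gave maximal CPE. Half-log drug dilutions (DMSO stock, ≤1% DMSO at the top concentration) were added at infection. EC50 was derived by regression analysis.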
SMILES,Activity (Pichinde virus [1]) [%],Activity (Pichinde virus [2]) [days],log10CCID50 (Punta Toro virus [3]),pEC50 (Pichinde virus [4]),Activity (Punta Toro virus [5]) [IU/L],Activity (Punta Toro virus [6]) [days],Activity (Punta Toro virus [7]) [%],Activity (Punta Toro virus [8]) [%],log10CCID50 (Punta Toro virus [9]),log10CCID50 (Pichinde virus [10]),Activity (Punta Toro virus [11]) [IU/L],log10CCID50 (Pichinde virus [12]),log10CCID50 (Punta Toro virus [13]),Activity (Pichinde virus [14]) [%],pEC50 (Junin virus),log10CCID50 (Pichinde virus [15]),Activity (Punta Toro virus [16]) [%],log10CCID50 (Pichinde virus [17]),pEC50 [18]
NC(=O)c1nc(F)cnc1O [FAVIPIRAVIR],80,11,<2.8,5.22,521,6,20,100,<4.4,>8.6,3273,5.7,<5.2,100,5.30,>8.6,40,>8.4,3.94
NC(=O)c1ncn([C@@H]2O[C@H](CO)[C@@H](O)[C@H]2O)n1 [RIBAVIRIN],40,11,<2.8,4.89,1491,13.3,0,60,6.1,6.8,846,4.2,5.9,100,4.96,6.8,0,6,4.05
